# Test results: ChEMBL document CHEMBL1240328, “Selective compounds define Hsp90 as a major inhibitor of apoptosis in small-cell lung cancer” (Nat Chem Biol, 2007)
# Activity calls are given as the source filed them. The rule behind the calls is not given here.
# Tests used:
# [1] = target: RAC-alpha serine/threonine-protein kinase (Homo sapiens) (UniProt P31749); details: NCI-H526, 50 uM
# [2] = target: Heat shock protein HSP 90-beta (Homo sapiens) (UniProt P08238); assay: Inhibition of HSP90-mediated proliferation of human SKBR3cells after 72 hrs by sulforhodamine B assay
# [3] = target: Heat shock protein HSP 90-beta (Homo sapiens) (UniProt P08238); assay: Binding affinity to HSP90 in human SKBR3 cells after 24 hrs by fluorescence polarization assay; details: SK-BR-3
# [4] = target: Heat shock protein HSP 90-beta (Homo sapiens) (UniProt P08238); assay: Inhibition of HSP90-mediated antiapoptotic activity in human SKBR3 cells assessed as induction of caspase-3 cleavage at 400 uM after 24 hrs by Western blot analysis; type: cell-based; details: SK-BR-3
# Method in brief: (§1)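 SKBr3 cells at 60–70% confluence were exposed to drug or DMSO vehicle. Lysis was in 50 mM Tris pH 7.4, 150 mM NaCl, 1% NP-40, with protein measured by BCA. Lysates of 20–100 µg were run on SDS-PAGE, blotted to nitrocellulose, probed with primary antibodies and detected with a peroxidase-conjugated secondary (1:5,000). Loading was checked with β-actin or PI(3)K p85.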
# SK-BR-3 [5] = assay: Inhibition of HSP70-mediated antiapoptotic activity in human SKBR3 cells assessed as induction of caspase-3 cleavage after 24 hrs by Western blot analysis; type: cell-based
# Method in brief: (§2)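 SKBr3 cells were treated for 24 h. Lysates were probed by western blot for caspase-3 and PARP cleavage. Apaf-1 complexes were pulled down with Apaf-1 antibody (with control IgG) and immunoblotted.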
# NCI-H526 [6] = assay: Inhibition of HSP70-mediated antiapoptotic activity in human NCI-H526 cells assessed as induction of caspase-3 cleavage after 24 hrs by Western blot analysis; type: cell-based
# Method in brief: (§3)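 NCI-H526 cells were treated for 24 h. PARP and caspase-3 cleavage were read by western blot of lysates in Tris/NaCl/NP-40 buffer. Apaf-1 complexes were immunoprecipitated with Apaf-1 antibody, using control IgG, then blotted.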
# [7] = target: Heat shock protein HSP 90-beta (Homo sapiens) (UniProt P08238); assay: Inhibition of HSP90-mediated antiapoptotic activity in human SKBR3 cells assessed as induction of PARP cleavage at 50 uM after 24 hrs by Western blot analysis; type: cell-based; details: SK-BR-3
# Method in brief: as §1
# NCI-H526 [8] = assay: Inhibition of HSP70-mediated antiapoptotic activity in human NCI-H526 cells assessed as release of Apaf-1 from chaperon complex after 24 hrs by Western blot analysis; type: cell-based
# Method in brief: as §3
# [9] = target: Heat shock protein HSP 90-beta (Homo sapiens) (UniProt P08238); assay: Inhibition of HSP90-mediated antiapoptotic activity in human NCI-H526 cells assessed as induction of Akt degradation at 50 uM after 24 hrs by Western blot analysis; type: cell-based
# SK-BR-3 [10] = assay: Inhibition of HSP70-mediated antiapoptotic activity in human SKBR3 cells assessed as induction of cell growth arrest after 72 hrs by propidium iodide staining-based flow cytometry
# [11] = target: Heat shock protein HSP 90-beta (Homo sapiens) (UniProt P08238); assay: Inhibition of HSP90-mediated antiapoptotic activity in human NCI-H526 cells assessed as reduction in BAD phosphorylation at 50 uM after 24 hrs by Western blot analysis; type: cell-based
# [12] = target: Heat shock protein HSP 90-beta (Homo sapiens) (UniProt P08238); assay: Inhibition of HSP90-mediated antiapoptotic activity in human MCF7 cells assessed as induction of PARP cleavage at 50 uM after 24 hrs by Western blot analysis; type: cell-based
# SK-BR-3 [13] = assay: Inhibition of HSP70-mediated antiapoptotic activity in human SKBR3 cells assessed as increase in caspase-3 activity after 24 hrs by Western blot analysis; type: cell-based
# [14] = target: Heat shock protein HSP 90-beta (Homo sapiens) (UniProt P08238); assay: Inhibition of HSP90-mediated antiapoptotic activity in human MCF7 cells assessed as induction of caspase-9 cleavage at 50 uM after 24 hrs by Western blot analysis; type: cell-based
# NCI-H526 [15] = assay: Inhibition of HSP70-mediated antiapoptotic activity in human NCI-H526 cells assessed as induction of PARP cleavage after 24 hrs by Western blot analysis; type: cell-based
# Method in brief: as §3
# SK-BR-3 [16] = assay: Inhibition of HSP70-mediated antiapoptotic activity in human SKBR3 cells assessed as release of Apaf-1 from chaperon complex after 24 hrs by Western blot analysis; type: cell-based
# Method in brief: as §2
# SK-BR-3 [17] = assay: Inhibition of HSP70-mediated antiapoptotic activity in human SKBR3 cells assessed as induction of PARP cleavage after 24 hrs by Western blot analysis; type: cell-based
# Method in brief: as §2
# [18] = target: Heat shock protein HSP 90-beta (Homo sapiens) (UniProt P08238); assay: Inhibition of HSP90-mediated antiapoptotic activity in human SKBR3 cells assessed as induction of cell growth arrest at 50 uM after 24 hrs by propidium iodide staining-based flow cytometry; details: SK-BR-3
# [19] = target: Heat shock protein HSP 90-beta (Homo sapiens) (UniProt P08238); assay: Inhibition of HSP90-mediated antiapoptotic activity in human MCF7 cells assessed as induction of cell growth arrest at 50 uM after 24 hrs by propidium iodide staining-based flow cytometry
# [20] = target: Heat shock protein HSP 90-beta (Homo sapiens) (UniProt P08238); assay: Inhibition of HSP90-mediated antiapoptotic activity in human MCF7 cells assessed as induction of caspase-3 cleavage at 50 uM after 24 hrs by Western blot analysis; type: cell-based
# Chain of Heat shock protein HSP 90-beta (Homo sapiens) (P08238 whole entry): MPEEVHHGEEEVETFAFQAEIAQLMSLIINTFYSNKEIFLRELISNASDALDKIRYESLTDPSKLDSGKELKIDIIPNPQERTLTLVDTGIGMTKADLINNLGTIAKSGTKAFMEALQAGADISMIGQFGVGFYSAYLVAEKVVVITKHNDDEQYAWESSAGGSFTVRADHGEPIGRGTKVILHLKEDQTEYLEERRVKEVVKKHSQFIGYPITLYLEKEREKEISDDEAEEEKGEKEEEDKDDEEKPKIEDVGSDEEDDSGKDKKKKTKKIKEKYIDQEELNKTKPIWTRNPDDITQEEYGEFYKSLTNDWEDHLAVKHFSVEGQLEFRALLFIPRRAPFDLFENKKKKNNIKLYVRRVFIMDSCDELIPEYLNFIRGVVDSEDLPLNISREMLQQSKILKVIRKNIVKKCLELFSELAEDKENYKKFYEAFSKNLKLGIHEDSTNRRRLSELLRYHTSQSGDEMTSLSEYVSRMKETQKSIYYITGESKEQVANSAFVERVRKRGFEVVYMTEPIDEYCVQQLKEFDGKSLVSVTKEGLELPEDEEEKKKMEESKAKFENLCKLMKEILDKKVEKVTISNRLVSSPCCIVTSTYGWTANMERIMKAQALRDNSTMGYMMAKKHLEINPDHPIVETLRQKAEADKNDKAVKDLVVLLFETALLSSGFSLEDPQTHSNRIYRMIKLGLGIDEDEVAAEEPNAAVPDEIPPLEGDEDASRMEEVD
# Chain of RAC-alpha serine/threonine-protein kinase (Homo sapiens) (P31749 whole entry): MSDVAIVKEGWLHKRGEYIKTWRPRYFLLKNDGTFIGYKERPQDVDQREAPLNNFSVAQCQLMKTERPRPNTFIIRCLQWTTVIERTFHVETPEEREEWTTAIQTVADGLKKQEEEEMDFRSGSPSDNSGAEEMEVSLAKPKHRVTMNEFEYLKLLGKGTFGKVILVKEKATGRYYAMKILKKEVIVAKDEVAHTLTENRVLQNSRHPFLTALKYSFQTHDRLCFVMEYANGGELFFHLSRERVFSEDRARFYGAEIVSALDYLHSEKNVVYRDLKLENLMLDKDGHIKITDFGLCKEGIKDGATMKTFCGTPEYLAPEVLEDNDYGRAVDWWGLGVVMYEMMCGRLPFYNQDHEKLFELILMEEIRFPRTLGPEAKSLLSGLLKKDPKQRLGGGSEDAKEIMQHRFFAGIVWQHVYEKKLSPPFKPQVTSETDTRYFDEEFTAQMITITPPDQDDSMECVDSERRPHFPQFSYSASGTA
compound,measurement,setting,value
O=c1[nH]c2ccccc2n1C1CCN(Cc2ccc(-c3nc4cc5[nH]cnc5cc4nc3-c3ccccc3)cc2)CC1,inhibition,[1],Active
CC(C)NCCCn1c(Cc2cc3c(cc2I)OCO3)nc2c(N)nc(F)nc21,inhibition,[2],Active
same,Activity,[3],Active
CCCCCCN(C(=O)CCCCCN1C(=O)NC(c2ccc(-c3ccccc3)cc2)C(C(=O)OCc2ccccc2)=C1C)C(C(=O)NCCCC)c1ccc(OCC(=O)OC)c(C(=O)OC)c1 (stereo not given),Activity,[4],Active
same,inhibition,SK-BR-3 [5],Active
same,inhibition,NCI-H526 [6],inactive
same,Activity,[7],Active
same,inhibition,NCI-H526 [8],inactive
same,Activity,[9],Active
same,inhibition,SK-BR-3 [10],Active
same,inhibition,[11],Active
same,Activity,[12],Active
same,inhibition,SK-BR-3 [13],Active
same,Activity,[14],Active
same,inhibition,NCI-H526 [15],inactive
same,inhibition,SK-BR-3 [16],inactive
same,inhibition,SK-BR-3 [17],Active
same,Activity,[18],Active
same,Activity,[19],Active
same,Activity,[20],Active
